Results on 2 compounds are retold here after ChEMBL document CHEMBL3297709, “High affinity ligands and potent antagonists for the α1D-adrenergic receptor. Novel 3,8-disubstituted [1]benzothieno[3,2-d]pyrimidine derivatives” (Eur J Med Chem, 2014).

For test [1], the target named is T1, Alpha-1D adrenergic receptor (Homo sapiens, UniProt P25100).
T1 sequence (P25100 whole entry): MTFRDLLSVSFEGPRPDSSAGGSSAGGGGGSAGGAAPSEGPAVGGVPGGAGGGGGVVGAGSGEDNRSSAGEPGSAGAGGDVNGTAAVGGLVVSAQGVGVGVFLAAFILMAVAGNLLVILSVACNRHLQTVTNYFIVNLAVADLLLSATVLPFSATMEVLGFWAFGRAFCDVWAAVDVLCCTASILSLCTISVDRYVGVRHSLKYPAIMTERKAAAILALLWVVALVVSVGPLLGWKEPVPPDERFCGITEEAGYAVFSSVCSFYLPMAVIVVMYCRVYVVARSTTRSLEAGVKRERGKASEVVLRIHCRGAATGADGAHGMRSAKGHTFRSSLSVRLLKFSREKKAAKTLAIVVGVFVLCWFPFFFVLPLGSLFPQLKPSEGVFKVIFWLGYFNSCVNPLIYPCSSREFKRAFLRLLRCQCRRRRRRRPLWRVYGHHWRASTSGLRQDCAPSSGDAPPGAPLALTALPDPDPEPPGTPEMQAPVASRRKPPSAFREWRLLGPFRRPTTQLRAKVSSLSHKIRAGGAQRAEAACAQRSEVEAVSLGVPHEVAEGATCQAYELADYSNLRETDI
The experiment in a line: Displacement of [125I]BE2254 from human alpha1d receptor expressed in HEK293 cells. The class given is cell-based. In short, it runs like this: (§1)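 Membranes from HEK293 cells stably transfected with human α1A, α1B or α1D receptor cDNA, selected under 400 µg/mL geneticin. Competition against 50 pM [125I]BE2254; nonspecific binding defined with 10 µM phentolamine. Curves fitted by nonlinear regression. Mean ± SE of three experiments run in duplicate.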
Background: In a radioligand displacement assay an active substance lowers the binding of a labelled ligand.

Test [2] deals with T2, Alpha-1A adrenergic receptor (Rattus norvegicus) (UniProt P43140).
T2 sequence (whole entry): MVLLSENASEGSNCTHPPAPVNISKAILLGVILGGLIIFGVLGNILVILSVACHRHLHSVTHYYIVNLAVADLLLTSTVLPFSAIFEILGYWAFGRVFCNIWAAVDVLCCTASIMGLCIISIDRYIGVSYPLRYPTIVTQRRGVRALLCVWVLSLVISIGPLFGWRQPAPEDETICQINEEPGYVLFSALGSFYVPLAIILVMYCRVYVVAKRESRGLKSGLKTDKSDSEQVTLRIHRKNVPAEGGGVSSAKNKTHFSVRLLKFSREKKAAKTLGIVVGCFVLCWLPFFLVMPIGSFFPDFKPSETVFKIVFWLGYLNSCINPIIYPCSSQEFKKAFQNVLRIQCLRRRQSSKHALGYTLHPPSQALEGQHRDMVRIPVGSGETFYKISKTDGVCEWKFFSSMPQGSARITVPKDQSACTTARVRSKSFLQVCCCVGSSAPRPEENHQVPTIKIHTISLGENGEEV
The experiment in a line: Antagonist activity at alpha1A adrenoceptor in Wistar rat vas deferens assessed as noradrenaline induced contractions. In short, it runs like this: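 Male Wistar rat (275-300 g) prostatic vas deferens in 20 mL organ bath, physiological salt solution, 37 °C, 5% CO2:95% O2, pH 7.4. Primed twice with 10 µM (-)-NA, 45 min wash/equilibration, then cumulative (-)-NA curve recorded isotonically. Antagonist incubated 30–60 min before repeat curve. pKb = log(DR-1) - log[B] from ED50 ratio; mean ± SE of 4–5 experiments.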

The target in test [3] is T3, Alpha-1B adrenergic receptor (Homo sapiens, UniProt P35368).
T3 sequence (P35368 whole entry): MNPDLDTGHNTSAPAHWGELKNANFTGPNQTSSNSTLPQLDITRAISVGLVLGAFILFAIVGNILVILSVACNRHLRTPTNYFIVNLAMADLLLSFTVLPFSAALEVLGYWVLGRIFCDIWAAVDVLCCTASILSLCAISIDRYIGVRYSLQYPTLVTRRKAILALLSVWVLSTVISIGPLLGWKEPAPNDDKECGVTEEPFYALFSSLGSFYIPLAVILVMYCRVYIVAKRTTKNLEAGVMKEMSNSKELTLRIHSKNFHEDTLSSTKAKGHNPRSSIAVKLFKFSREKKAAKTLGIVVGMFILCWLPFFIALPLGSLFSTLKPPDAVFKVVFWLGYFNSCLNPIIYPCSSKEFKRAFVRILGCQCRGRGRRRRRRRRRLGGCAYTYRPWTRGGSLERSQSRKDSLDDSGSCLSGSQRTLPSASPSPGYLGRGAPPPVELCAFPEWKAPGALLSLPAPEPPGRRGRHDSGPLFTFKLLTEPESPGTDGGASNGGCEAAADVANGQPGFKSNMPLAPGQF
The experiment in a line: Displacement of [125I]BE2254 from human alpha1b receptor expressed in HEK293 cells. It is filed as cell-based. In short, it runs like this:
as §1

In test [4] the target is T4, Alpha-1D adrenergic receptor (Rattus norvegicus) (UniProt P23944).
T4 sequence (whole entry): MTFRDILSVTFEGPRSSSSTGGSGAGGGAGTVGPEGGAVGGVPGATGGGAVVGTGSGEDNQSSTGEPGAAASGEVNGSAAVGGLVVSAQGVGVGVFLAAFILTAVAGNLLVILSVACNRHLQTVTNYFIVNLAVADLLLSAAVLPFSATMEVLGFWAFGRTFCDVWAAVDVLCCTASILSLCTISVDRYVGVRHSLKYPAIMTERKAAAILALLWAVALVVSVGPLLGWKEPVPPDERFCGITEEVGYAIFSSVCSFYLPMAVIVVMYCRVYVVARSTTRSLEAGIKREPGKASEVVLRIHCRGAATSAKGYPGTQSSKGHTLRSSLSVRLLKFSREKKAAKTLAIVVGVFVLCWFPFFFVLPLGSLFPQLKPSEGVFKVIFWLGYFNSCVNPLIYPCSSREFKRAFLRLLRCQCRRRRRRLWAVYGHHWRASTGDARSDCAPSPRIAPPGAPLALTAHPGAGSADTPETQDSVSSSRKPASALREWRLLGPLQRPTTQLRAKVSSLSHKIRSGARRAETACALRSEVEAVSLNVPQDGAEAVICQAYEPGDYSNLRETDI
Kind of test: Antagonist activity at alpha1D adrenoceptor in Wistar rat thoracic aorta assessed as noradrenaline induced contractions. Summed up: (§2)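 Endothelium-denuded helicoidal thoracic aorta strips (15 x 3 mm) from male Wistar rats, Krebs solution, 1 g tension, ≥2 h equilibration. Cumulative (-)-NA curves recorded isometrically at 1 h intervals, third as control. Antagonist equilibrated 60 min before fourth curve. NA solutions held 0.05% Na2S2O4. pKb = log(DR-1) - log[B]; mean ± SE of 4–5 experiments.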

In test [5] the target is T4, Alpha-1D adrenergic receptor (Rattus norvegicus). The experiment in a line: Antagonist activity at alpha1D adrenoceptor in Wistar rat thoracic aorta assessed as decrease in noradrenaline induced contractions at 0.1 uM. Further details: scale not given: the % may be the effect or the level left. In short, it runs like this: as §2

With `COc1ccccc1N1CCN(CCn2c(=O)[nH]c3c(sc4ccc(NC(=O)CCCC(=O)N(C)Cc5ccccc5)cc43)c2=O)CC1`, the Ki – broadly, the equilibrium dissociation constant of an inhibitor or competing ligand from its target – is 56.2 pM in test [1] and 1910 pM in test [3]. The values for the pKb in test [2] and in test [4] were 7.82 and 9.15, respectively. The Activity in test [5] is 100%.

On to `COc1ccccc1N1CCN(CCn2c(=O)[nH]c3c(sc4ccc(NC(=O)CCCC(=O)NCc5ccccc5)cc43)c2=O)CC1`, for which the values for the Ki in test [1] and in test [3] were 141 pM and 832 pM, respectively. Further, the negative logarithm of the Kb (pKb) (as a rule, the negative decadic logarithm of the Kb, by convention in mol/L) in test [2] stood at 7.7; in test [4], 8.64. For the same compound, the Activity in test [5] worked out at 100%.
